Series [1] relates to Liver microsome. In words: Ratio of drug metabolism in […] to drug metabolism in rat hepatocytes at 10 uM after 4 hrs of incubation by HPLC-MS/MS analysis. The series is classed as ADME, cell-based, Hepatocyte. For orientation: Liver microsomes are vesicles of endoplasmic reticulum, rich in cytochrome P450 enzymes.
Series [2] in a line: Drug metabolism in sandwich-cultured rat hepatocytes assessed as fold increase in DB829 at 10 uM after 2 hrs of incubation by HPLC-MS/MS analysis. The series is classed as ADME, cell-based, Hepatocyte. The method in brief: (§1)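 Sandwich-cultured hepatocytes were used on day 5 (human) or day 4 (rat) and rinsed with warm phenol-red-free DMEM. They were then exposed to 10 µM DB868 (0.1–0.2% DMSO) at 37°C. Medium and methanol/water cell lysates were collected at 0.5, 2, 4 and 24 h. Analytes were quantified by HPLC/MS/MS with deuterated internal standards; protein by Bradford. Replicates: 6 (human) or 4 (rat).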

The subject of series [3] is Liver microsome. In words: Intrinsic clearance in human liver microsomes assessed as (Z)-N'-hydroxy-6-(5-(5-((Z)-N'-methoxycarbamimidoyl)pyridin-2-yl)furan-2-yl nicotinimidamide formation measured per mg of protein by HPLC-MS/MS analysis. Format: ADME. The method in brief:
(§2)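 M1 formation kinetics: HLM or RLM (0.5 mg/mL) in phosphate pH 7.4 with MgCl2, DB868 0.1–100 µM, started with 2 mM NADPH. Run 5 min (HLM) or 10 min (RLM) under initial-rate conditions (<20% consumption) in triplicate. Quantified by HPLC/MS/MS with d6-DB868 internal standard. Fitted to a one-enzyme (HLM) or two-enzyme (RLM) Michaelis–Menten model; Clint = Vmax/Km.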

The test system of series [4] is Hepatocyte. Put plainly: Biotransformation in sandwich-cultured human hepatocytes assessed as depletion of compound at 10 uM after 4 hrs of incubation by HPLC-MS/MS analysis. Format: ADME, cell-based. A digest of the protocol: as §1
Series [5] in a line: Biotransformation in sandwich-cultured rat hepatocytes assessed as depletion of compound at 10 uM after 4 hrs of incubation by HPLC-MS/MS analysis. Format: ADME, cell-based, Hepatocyte. Conditions: read-out: Drug metabolism. A digest of the protocol:
as §1

The nature of series [6]: Drug metabolism in sandwich-cultured rat hepatocytes assessed as (Z)-N'-hydroxy-6-(5-(5-((Z)-N'-methoxycarbamimidoyl)pyridin-2-yl)furan-2-yl)nicotinimidamide at 10 uM after 4 hrs of incubation by HPLC-MS/MS analysis. The series is classed as ADME, cell-based, Hepatocyte. The method in brief:
as §1

Series [7] has as its system Liver microsome. Put plainly: Drug metabolism in rat liver microsomes assessed as (Z)-N'-hydroxy-6-(5-(5-((Z)-N'-methoxycarbamimidoyl)pyridin-2-yl)furan-2-yl nicotinimidamide formation measured per mg of protein by HPLC-MS/MS analysis. Format: ADME. A digest of the protocol:
as §2

Series [8] deals with Liver microsome. Put plainly: Prodrug conversion in rat liver microsomes assessed as depletion of compound at 10 uM after 180 mins incubation by HPLC-UV chromatography. Format: ADME. Conditions: 3 h. A digest of the protocol:
(§3)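 HLM or RLM (0.5 mg/mL) were incubated in triplicate in 100 mM phosphate pH 7.4 with 10 mM MgCl2 and an NADPH-regenerating system (1 mM NADP+, glucose 6-phosphate, G6PDH). DB868 was 10 µM. Sampled up to 180 min. Prodrug and metabolites were measured by HPLC-UV at 359 nm and expressed relative to initial prodrug; DB829 LLOQ 50 nM.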

The target in series [9] is T1, Cytochrome P450 1A2 (Homo sapiens, UniProt P05177).
T1 sequence (P05177 whole entry): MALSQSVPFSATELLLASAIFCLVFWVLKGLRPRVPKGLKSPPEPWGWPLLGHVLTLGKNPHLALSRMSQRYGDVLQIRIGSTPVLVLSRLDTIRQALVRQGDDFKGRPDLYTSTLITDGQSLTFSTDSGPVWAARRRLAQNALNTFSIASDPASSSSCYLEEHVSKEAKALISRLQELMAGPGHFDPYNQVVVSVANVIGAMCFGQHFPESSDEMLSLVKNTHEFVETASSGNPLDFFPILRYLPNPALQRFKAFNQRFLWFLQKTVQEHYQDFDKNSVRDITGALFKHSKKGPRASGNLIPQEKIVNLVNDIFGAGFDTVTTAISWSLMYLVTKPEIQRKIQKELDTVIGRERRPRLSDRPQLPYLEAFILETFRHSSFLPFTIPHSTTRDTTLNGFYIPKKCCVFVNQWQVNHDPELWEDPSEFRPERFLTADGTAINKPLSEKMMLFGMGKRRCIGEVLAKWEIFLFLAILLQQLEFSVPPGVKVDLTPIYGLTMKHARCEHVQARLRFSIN
In words: Prodrug conversion assessed as human recombinant CYP1A2-mediated (3Z,3'Z)-6,6'-(furan-2,5-diyl)bis(N'-hydroxynicotinimidamide) formation at 5 uM after 180 mins incubation by HPLC-UV chromatogram. The conditions noted are these: recombinant enzyme, 15 min, in the assay text read “15 mins” for “180 mins”. The series is classed as ADME. A digest of the protocol:
(§4)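 Insect-cell-expressed human or rat P450 (with NADPH-P450 reductase, some also with cytochrome b5) at 0.1 pmol/µL in 100 mM potassium phosphate pH 7.4 with 10 mM MgCl2. DB868 (for M1) or M1 (for M2) was added at 5 µM (0.5% DMSO) and started with 2 mM NADPH. Stopped after 15 min with ice-cold acetonitrile, then HPLC-UV. Duplicate incubations.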

Series [10] addresses T2, Cytochrome P450 1A2 (Rattus norvegicus, UniProt P04799).
T2 sequence (P04799 whole entry): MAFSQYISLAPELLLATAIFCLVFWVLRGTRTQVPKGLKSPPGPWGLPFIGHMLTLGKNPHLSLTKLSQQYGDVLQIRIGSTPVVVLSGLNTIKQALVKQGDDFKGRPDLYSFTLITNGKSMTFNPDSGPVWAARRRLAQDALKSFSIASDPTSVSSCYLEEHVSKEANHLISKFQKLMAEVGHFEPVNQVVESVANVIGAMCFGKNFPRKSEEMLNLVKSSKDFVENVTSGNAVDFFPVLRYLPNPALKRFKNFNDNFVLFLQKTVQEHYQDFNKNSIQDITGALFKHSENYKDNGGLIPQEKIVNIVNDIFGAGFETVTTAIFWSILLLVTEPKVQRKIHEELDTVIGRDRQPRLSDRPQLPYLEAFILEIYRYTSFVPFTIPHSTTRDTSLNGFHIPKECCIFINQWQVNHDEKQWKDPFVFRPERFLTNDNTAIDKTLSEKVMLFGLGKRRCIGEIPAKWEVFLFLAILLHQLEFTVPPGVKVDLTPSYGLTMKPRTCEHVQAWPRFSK
In words: Prodrug conversion assessed as rat recombinant CYP1A2-mediated (Z)-N'-hydroxy-6-(5-(5-((Z)-N'-methoxycarbamimidoyl)pyridin-2-yl)furan-2-yl) nicotinimidamide formation at 5 uM after 180 mins incubation by HPLC-UV chromatogram. The series is classed as ADME. Conditions: recombinant enzyme, 15 min, in the assay text read “15 mins” for “180 mins”. The method in brief:
as §4

The subject of series [11] is Liver microsome. In words: Prodrug conversion in human liver microsomes assessed as elution time at 10 uM after 180 mins incubation by HPLC-UV chromatography. Format: ADME. The conditions noted are these: 3 h. The method in brief:
as §3

In series [12] the test system is Liver microsome. Put plainly: Prodrug conversion in human liver microsomes assessed as depletion of compound at 10 uM after 180 mins incubation by HPLC-UV chromatography. Conditions: 3 h. Format: ADME. The method in brief:
as §3

As to `CO/N=C(\N)c1ccc(-c2ccc(-c3ccc(/C(N)=N/OC)cn3)o2)nc1.Cl`, the Ratio in series [1] is on record as 25. In addition, the “fold change (FC)” value in [2] was found to be 23. Moreover, the CLint in series [3] was found to be 31 µL/min/mg. Further, the Drug metabolism entry in series [4] was “metabolite_detected”; in series [6] it was “metabolite_detected”; in [8], 43%; in series [9] it was “metabolite_detected”; in [10] it was “metabolite_detected”; in [12] it was 100%. Further, in series [5], the metabolised at 4 h, 10 µM was determined as 50%. In addition, the Vmax (commonly the rate approached at saturating substrate) in [7] worked out at 12 pmol/min. Besides, in series [11], the Retention_time was 18.5 min.

These data come from ChEMBL document CHEMBL3525966, “Compartmental and enzyme kinetic modeling to elucidate the biotransformation pathway of a centrally acting antitrypanosomal prodrug” (Drug Metab Dispos, 2013).
